# Measured values: ChEMBL document CHEMBL1153794, “Oleanane-type triterpenoids from Aceriphyllum rossii and their cytotoxic activity” (J Nat Prod, 2009)
# Key:
# [1] = Cytotoxicity activity against mouse LLC cells after 48 hrs by MTT assay; conditions: Lewis lung carcinoma
# [2] = tested on: MCF7; experiment: Cytotoxic activity against human MCF7 cells after 48 hrs by MTT assay; type: functional, cell-based; conditions: MCF7, 48 h
# In short: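 Modified MTT assay. Viable cells seeded at 1 × 10^4 per well in growth medium and incubated at 37 °C, 5% CO2. Samples dissolved in DMSO and diluted in growth medium to final concentrations of 5.0–150 µM. Optical density read on a microplate reader; IC50 values derived.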
Structure (SMILES),IC50 [1],IC50 [2]
C[C@@]1(C(=O)O)CC[C@]2(C)CC[C@]3(C)C(=CC[C@@H]4[C@@]5(C)CC[C@H](O)[C@@](C)(C(=O)O)[C@@H]5CC[C@]43C)[C@@H]2C1,> 150 µM,> 150 µM
CC1(C)CC[C@]2(C(=O)O)CC[C@]3(C)C(=CC[C@@H]4[C@@]5(C)CC[C@H](O)C(C)(C)[C@@H]5CC[C@]43C)[C@@H]2C1 [OLEANOLIC_ACID],> 150 µM,> 150 µM
C[C@@]1(C(=O)O)CC[C@]2(C)CC[C@]3(C)C(=CC[C@@H]4[C@@]5(C)CC[C@@H](O)[C@@](C)(C(=O)O)[C@@H]5CC[C@]43C)[C@@H]2C1,47.8 µM,62.4 µM
CC(=O)O[C@@H]1CC[C@@]2(C)[C@@H](CC[C@]3(C)[C@@H]2CC=C2[C@@H]4C[C@](C)(C(=O)O)CC[C@]4(C)CC[C@]23C)[C@]1(C)C(=O)O,> 150 µM,> 150 µM
CC1(C)CC[C@]2(C)CC[C@]3(C(=O)O)C(=CC[C@@H]4[C@@]5(C)CC[C@@H](OC(=O)/C=C/c6ccc(O)c(O)c6)C(C)(C)[C@@H]5CC[C@]43C)[C@@H]2C1,> 150 µM,> 150 µM
CC1(C)CC[C@]2(C)CC[C@]3(C(=O)O)C(=CC[C@@H]4[C@@]5(C)CC[C@@H](O)[C@@](C)(C=O)[C@@H]5CC[C@]43C)[C@@H]2C1,39.2 µM,47 µM
CC1(C)CC[C@]2(C)CC[C@]3(C(=O)O)C(=CC[C@@H]4[C@@]5(C)CC[C@@H](O)[C@@](C)(CO)[C@@H]5CC[C@]43C)[C@@H]2C1 [ACERIPHYLLIC ACID A],8.36 µM,> 150 µM
CC1(C)[C@@H](O)CC[C@]2(C)[C@H]3CC=C4[C@@H]5C[C@](C)(C(=O)O)CC[C@]5(C)CC[C@@]4(C)[C@]3(C)CC[C@@H]12,16.6 µM,> 150 µM
C[C@@]1(C(=O)O)CC[C@]2(C)CC[C@]3(C)C(=CC[C@@H]4[C@@]5(C)CC[C@H](O)[C@@](C)(CO)[C@@H]5CC[C@]43C)[C@@H]2C1,> 150 µM,107 µM
CC1(C)CC[C@]2(C)CC[C@]3(C(=O)O)C(=CC[C@@H]4[C@@]5(C)CC[C@H](O)C(C)(C)[C@@H]5CC[C@]43C)[C@@H]2C1,7.63 µM,> 150 µM
CC1(C)CC[C@]2(C)CC[C@]3(C(=O)O)C(=CC[C@@H]4[C@@]5(C)CCC(=O)[C@@](C)(CO)[C@@H]5CC[C@]43C)[C@@H]2C1,6.56 µM,39.2 µM
CC1(C)CC[C@]2(C)CC[C@]3(C(=O)O)C(=CC[C@@H]4[C@@]5(C)CC[C@H]6OC(C)(C)OC[C@@]6(C)[C@@H]5CC[C@]43C)[C@@H]2C1,> 150 µM,> 150 µM
CC1(C)CC[C@]2(C)CC[C@]3(C(=O)O)C(=CC[C@@H]4[C@@]5(C)CCC(=O)C(C)(C)[C@@H]5CC[C@]43C)[C@@H]2C1,> 150 µM,53.6 µM
CC(=O)O[C@@H]1CC[C@@]2(C)[C@@H](CC[C@]3(C)[C@@H]2CC=C2[C@@H]4CC(C)(C)CC[C@]4(C)CC[C@]23C(=O)O)[C@]1(C)C(=O)O,> 150 µM,58.4 µM
